Measurements of several laboratories.
Lines come from different studies, so protocols differ.
Target: Calcium/calmodulin-dependent protein kinase kinase 2 (CAMKK2, Homo sapiens, UniProt Q96RR4)

| Structure (SMILES) | observed | method | tested at | remaining binding |
| --- | --- | --- | --- | --- |
| CNC(=O)[C@@H]1CC[C@@H](n2c(-c3ccc4cnccc4c3)nc3ccc(C(=O)NCc4cccc(C(N)=O)c4)cc32)C1 | binding | competition with immobilised ligand | 1 µM | 85% |
| O=C(O)[C@@H]1[C@@H](Cn2nnc3ccccc3c2=O)CC[C@H]1C(=O)c1ccc(OCCC2CCOCC2)cc1 | cell-free assay | competition with immobilised ligand | 1 µM | 100% |
| C=CC(=O)N1CCC(C(=O)NCC(=O)N2CCN(c3nc(-c4cnc(N)nc4C(F)F)nc(N4CCOCC4)n3)CC2)CC1 | binding | competition with immobilised ligand | 1 µM | 95% |
| Cc1cc(NC(=O)c2cccc(S(F)(F)(F)(F)F)c2)cc(-n2ccn3nc(-c4cccnc4)cc23)c1 | cell-free assay | competition with immobilised ligand | 1 µM | 99.6% |
| Nc1ncc2c(n1)-c1c([nH]c3ccc(C#CC4CC4)cc13)CCCC2 | binding | competition with immobilised ligand | 1 µM | 94% |
| CN(CCCC(F)(F)F)c1nccc(-c2cnn3ncccc23)n1 | binding |  | 1 µM | 100% |
| N#Cc1ccc(Nc2ccc3[nH]c(=O)[nH]c3c2)c(Cl)c1 | cell-free assay | competition with immobilised ligand | 1 µM | 91% |
| CN(c1nccc(-c2cnn3ncccc23)n1)C1CC1 | binding |  | 1 µM | 100% |
| c1cncc(-c2cccc(Nc3nccc(NC4CCCCC4)n3)c2)c1 | binding | competition with immobilised ligand | 10 µM | 69% |
| N[C@H]1CCN(c2nccc(-c3cnn4ncccc34)n2)C1 | binding |  | 1 µM | 100% |
| CC1=C(C#N)C(c2ccc3c(c2)c(NC(=O)c2ccccc2C)nn3C)C(C#N)=C(C)N1 | cell-free assay | competition with immobilised ligand | 1 µM | 100% |
| c1cnn2ncc(-c3ccnc(N4CCC45COC5)n3)c2c1 | binding |  | 1 µM | 80% |
| O=C(c1ccc(Nc2nccc(-c3cc4ccccc4s3)n2)cc1)N1CCC(N2CCCC2)CC1 | binding | competition with immobilised ligand | 1 µM | 82% |
| COc1ccnn2ncc(-c3ccnc(N(C)C)n3)c12 | binding |  | 1 µM | 80% |
| FC(F)(F)Oc1cccc(-c2cnc3ccc(-c4ccncc4)nn23)c1 | cell-free assay | competition with immobilised ligand | 5 µM | 55% |
| CNC(=O)c1ccc(Nc2ncc(C(F)(F)F)c(NCc3nccnc3N(C)S(C)(=O)=O)n2)cc1 | cell-free assay | competition with immobilised ligand | 0.1 µM | 68% |
| O=C(c1ccc(Nc2ncc(Cl)c(-c3ccc(Cl)s3)n2)cc1)N1CCC(N2CCCC2)CC1 | binding | competition with immobilised ligand | 1 µM | 65% |
| O=C(NCC1CCOCC1)c1n[nH]cc1NC(=O)c1c(F)cccc1F | binding | competition with immobilised ligand | 1 µM | 68% |
| C[C@@H]1CCN(c2nccc(-c3cnn4ncccc34)n2)C1 | binding |  | 1 µM | 72% |
| C[C@H](c1ccc(F)cc1)N(Cc1cccc(C(=O)O)c1)C(=O)c1cnc2ccccc2c1 | cell-free assay | competition with immobilised ligand | 1 µM | 95% |
